Tests used:
Experiment in all cases: NCI-60 single-dose antiproliferative screen
Type in all cases: cell-based
EKVX = details: Homo sapiens, 48 h, read-out: growth percent
Outline: (§1)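 NCI-60 protocol. Lines were grown in RPMI 1640 with 5% FBS and 2 mM L-glutamine, plated and incubated 24 h at 37 °C; time-zero plates were TCA-fixed. The test compound was dissolved in DMSO, diluted in medium with 50 μg/mL gentamicin and given once at a final 10^-5 M (DMSO control) for 48 h. Cells were fixed with cold TCA (1 h, 4 °C) and stained with 0.4% SRB in 1% acetic acid for 10 min. Dye was dissolved in 10 mM Trizma base and read at 515 nm. Growth percent was calculated from time-zero, test and control ODs.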

SN12C = details: Homo sapiens, 48 h, read-out: growth percent
Outline: (§2)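 Cells grown in RPMI 1640 with 5% FBS and 2 mM L-glutamine, plated and held 24 h at 37 °C; time-zero plates TCA-fixed. DMSO stocks were diluted in gentamicin-containing medium to a final 10^-5 M, with a DMSO-only control. Exposure 48 h, 5% CO2. Adherent cells TCA-fixed 1 h at 4 °C, stained with 0.4% SRB, solubilised in 10 mM Trizma base, read at 515 nm. Growth percent derived from ODtzero, ODtest and ODctrl.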

SF-268 = details: Homo sapiens, SF-268, 48 h, read-out: growth percent
Outline: as §1

SK-MEL-5 = details: Homo sapiens, SK-MEL-5, 48 h, read-out: growth percent
Outline: as §2

CAKI-1 = details: Homo sapiens, CAKI-1, 48 h, read-out: growth percent
Outline: as §1

M14 = details: Homo sapiens, M14, 48 h, read-out: growth percent
Outline: as §1

MALME-3M = details: Homo sapiens, 48 h, read-out: growth percent
Outline: as §1

T-47D = details: Homo sapiens, T47D, 48 h, read-out: growth percent
Outline: as §2

786-0 = details: Homo sapiens, 786-0, 48 h, read-out: growth percent
Outline: as §1

HS 578T = details: Homo sapiens, 48 h, read-out: growth percent
Outline: as §1

U251 = details: Homo sapiens, U-251, 48 h, read-out: growth percent
Outline: as §2

SF-295 = details: Homo sapiens, SF-295, 48 h, read-out: growth percent
Outline: as §1

SK-OV-3 = details: Homo sapiens, SK-OV-3, 48 h, read-out: growth percent
Outline: as §2

OVCAR-8 = details: Homo sapiens, OVCAR-8, 48 h, read-out: growth percent
Outline: as §1

TK-10 = details: Homo sapiens, TK-10, 48 h, read-out: growth percent
Outline: as §2

UO-31 = details: Homo sapiens, UO-31, 48 h, read-out: growth percent
Outline: as §2

OVCAR-5 = details: Homo sapiens, OVCAR-5, 48 h, read-out: growth percent
Outline: as §1

HOP-62 = details: Homo sapiens, HOP-62, 48 h, read-out: growth percent
Outline: as §1

NCI-H460 = details: Homo sapiens, NCI-H460, 48 h, read-out: growth percent
Outline: as §1

NCI/ADR-RES = details: Homo sapiens, 48 h, read-out: growth percent
Outline: as §1

OVCAR-3 = details: Homo sapiens, OVCAR-3, 48 h, read-out: growth percent
Outline: as §1

HOP-92 = details: Homo sapiens, HOP-92, 48 h, read-out: growth percent
Outline: as §1

COLO205 = details: Homo sapiens, COLO 205, 48 h, read-out: growth percent
Outline: as §1

NCI-H322M = details: Homo sapiens, 48 h, read-out: growth percent
Outline: as §1

NCI-H226 = details: Homo sapiens, NCI-H226, 48 h, read-out: growth percent
Outline: as §1

MOLT-4 = details: Homo sapiens, MOLT-4, 48 h, read-out: growth percent
Outline: as §1

LOX IMVI = details: Homo sapiens, 48 h, read-out: growth percent
Outline: as §1

RPMI-8226 = details: Homo sapiens, RPMI-8226, 48 h, read-out: growth percent
Outline: as §1

NCI-H522 = details: Homo sapiens, NCI-H522, 48 h, read-out: growth percent
Outline: as §1

OVCAR-4 = details: Homo sapiens, OVCAR-4, 48 h, read-out: growth percent
Outline: as §1

MDA-MB-435 = details: Homo sapiens, MDA-MB-435, 48 h, read-out: growth percent
Outline: as §1

MDA-MB-468 = details: Homo sapiens, MDA-MB-468, 48 h, read-out: growth percent
Outline: as §1

SNB-19 = details: Homo sapiens, SNB-19, 48 h, read-out: growth percent
Outline: as §2

RXF 393 = details: Homo sapiens, RXF 393, 48 h, read-out: growth percent
Outline: as §1

DU-145 = details: Homo sapiens, DU-145, 48 h, read-out: growth percent
Outline: as §1

HCT-15 = details: Homo sapiens, HCT-15, 48 h, read-out: growth percent
Outline: as §1

`COc1cc(CNC(=O)CCCC/C=C/C(C)C)ccc1OCc1cn(-c2ccc(C)cc2)nn1` [14n, (E)-N-(3-Methoxy-4-((1-(p-tolyl)-1H-1,2,3-triazol-4-yl)methoxy)benzyl)-8-methylnon-6-enamide] showed an activity at 10 µM (EKVX) of 84.8%, an activity at 10 µM (SN12C) of 89.3% and an activity at 10 µM (SF-268) of 81.7%. The activity at 10 µM (SK-MEL-5) was 86.8%, the activity at 10 µM (CAKI-1) was 88.5% and the activity at 10 µM (M14) was 93.3%. The activity at 10 µM (MALME-3M) was 110%, the activity at 10 µM (T-47D) was 77.4% and the activity at 10 µM (786-0) was 99.6%. It also gave an activity at 10 µM (HS 578T) of 89.7%, an activity at 10 µM (U251) of 81.7% and an activity at 10 µM (SF-295) of 98.9%. It also gave an activity at 10 µM (SK-OV-3) of 94.4%, an activity at 10 µM (OVCAR-8) of 76.5% and an activity at 10 µM (TK-10) of 101%. For the same molecule, the activity at 10 µM (UO-31) was 75.8%, the activity at 10 µM (OVCAR-5) was 108% and the activity at 10 µM (HOP-62) was 86.4%. For the same molecule, the activity at 10 µM (NCI-H460) was 93.2%, the activity at 10 µM (NCI/ADR-RES) was 87.4% and the activity at 10 µM (OVCAR-3) was 91.8%. For the same molecule, the activity at 10 µM (HOP-92) was 83.5%, the activity at 10 µM (COLO205) was 115% and the activity at 10 µM (NCI-H322M) was 89.4%. It also gave an activity at 10 µM (NCI-H226) of 75.8%, an activity at 10 µM (MOLT-4) of 83.5% and an activity at 10 µM (LOX IMVI) of 85.1%. For the same molecule, the activity at 10 µM (RPMI-8226) was 74.1%, the activity at 10 µM (NCI-H522) was 62.1% and the activity at 10 µM (OVCAR-4) was 88.8%. For the same molecule, the activity at 10 µM (MDA-MB-435) was 109%, the activity at 10 µM (MDA-MB-468) was 92.4% and the activity at 10 µM (SNB-19) was 77.9%. The activity at 10 µM (RXF 393) was 102%, the activity at 10 µM (DU-145) was 97% and the activity at 10 µM (HCT-15) was 104%.

`COc1cc(CNC(=O)CCCC/C=C/C(C)C)ccc1OCc1cn(-c2ccc(Cl)cc2)nn1` [14a, (E)-N-(4-((1-(4-Chlorophenyl)-1H-1,2,3-triazol-4-yl)methoxy)-3-methoxybenzyl)-8-methylnon-6-enamide] gave an activity at 10 µM (EKVX) of 72%, an activity at 10 µM (SN12C) of 80.2% and an activity at 10 µM (SF-268) of 84%. For the same molecule, the activity at 10 µM (SK-MEL-5) was 77.6%, the activity at 10 µM (CAKI-1) was 89% and the activity at 10 µM (M14) was 90.6%. For the same molecule, the activity at 10 µM (MALME-3M) was 97.8%, the activity at 10 µM (T-47D) was 71% and the activity at 10 µM (786-0) was 92.5%. It also gave an activity at 10 µM (HS 578T) of 90.3%, an activity at 10 µM (U251) of 86.9% and an activity at 10 µM (SF-295) of 88.3%. It also gave an activity at 10 µM (SK-OV-3) of 91.6%, an activity at 10 µM (OVCAR-8) of 79% and an activity at 10 µM (TK-10) of 99.3%. For the same molecule, the activity at 10 µM (UO-31) was 76.6%, the activity at 10 µM (OVCAR-5) was 100% and the activity at 10 µM (HOP-62) was 84%. The activity at 10 µM (NCI-H460) was 79.9%, the activity at 10 µM (NCI/ADR-RES) was 78.1% and the activity at 10 µM (OVCAR-3) was 105%. It also gave an activity at 10 µM (HOP-92) of 77.1%, an activity at 10 µM (COLO205) of 108% and an activity at 10 µM (NCI-H322M) of 92.2%. It also gave an activity at 10 µM (NCI-H226) of 70.4%, an activity at 10 µM (MOLT-4) of 82% and an activity at 10 µM (LOX IMVI) of 85.6%. For the same molecule, the activity at 10 µM (RPMI-8226) was 60.8%, the activity at 10 µM (NCI-H522) was 65.7% and the activity at 10 µM (OVCAR-4) was 82.6%. The activity at 10 µM (MDA-MB-435) was 99.3%, the activity at 10 µM (MDA-MB-468) was 64.9% and the activity at 10 µM (SNB-19) was 87.7%. The activity at 10 µM (RXF 393) was 98%, the activity at 10 µM (DU-145) was 98.9% and the activity at 10 µM (HCT-15) was 91.8%.

`CCc1ccc(-n2cc(COc3ccc(CNC(=O)CCCC/C=C/C(C)C)cc3OC)nn2)cc1` [14o, (E)-N-(4-((1-(4-Ethylphenyl)-1H-1,2,3-triazol-4-yl)methoxy)-3-methoxybenzyl)-8-methylnon-6-enamide] gave an activity at 10 µM (EKVX) of 82.1%, an activity at 10 µM (SN12C) of 98.5% and an activity at 10 µM (SF-268) of 93%. The activity at 10 µM (SK-MEL-5) was 84%, the activity at 10 µM (CAKI-1) was 77.4% and the activity at 10 µM (M14) was 99.8%. The activity at 10 µM (MALME-3M) was 108%, the activity at 10 µM (T-47D) was 111% and the activity at 10 µM (786-0) was 100%. For the same molecule, the activity at 10 µM (HS 578T) was 78%, the activity at 10 µM (U251) was 89.4% and the activity at 10 µM (SF-295) was 100%. For the same molecule, the activity at 10 µM (SK-OV-3) was 102%, the activity at 10 µM (OVCAR-8) was 91.1% and the activity at 10 µM (TK-10) was 87.4%. The activity at 10 µM (UO-31) was 93.9%, the activity at 10 µM (OVCAR-5) was 112% and the activity at 10 µM (HOP-62) was 94.5%. The activity at 10 µM (NCI-H460) was 103%, the activity at 10 µM (NCI/ADR-RES) was 87.7% and the activity at 10 µM (OVCAR-3) was 101%. The activity at 10 µM (HOP-92) was 86.5%, the activity at 10 µM (COLO205) was 121% and the activity at 10 µM (NCI-H322M) was 90.5%. It also gave an activity at 10 µM (NCI-H226) of 76.7%, an activity at 10 µM (MOLT-4) of 79.6% and an activity at 10 µM (LOX IMVI) of 89.3%. For the same molecule, the activity at 10 µM (RPMI-8226) was 74%, the activity at 10 µM (NCI-H522) was 65.9% and the activity at 10 µM (OVCAR-4) was 89%. It also gave an activity at 10 µM (MDA-MB-435) of 107%, an activity at 10 µM (MDA-MB-468) of 79.8% and an activity at 10 µM (SNB-19) of 85.7%. For the same molecule, the activity at 10 µM (RXF 393) was 101%, the activity at 10 µM (DU-145) was 93.8% and the activity at 10 µM (HCT-15) was 94.4%.

Source: paper PMC9476207 (ACS Omega, 2022)
